This passage reports Activity, MIC50 and MIC90 results from ChEMBL document CHEMBL1152989, “Results of a double-blind, randomized trial of ceftobiprole treatment of complicated skin and skin structure infections caused by gram-positive bacteria” (Antimicrob Agents Chemother, 2008).

Each structure is given as a SMILES string. Values after ≈ are worked out from the molar mass of the structure shown.

Series [1] relates to Staphylococcus aureus. As to the kind of experiment: Antibacterial activity against methicillin-resistant Staphylococcus aureus infected in human with infections extending to fascia or muscle assessed as cure rate at test-of-cure visit. It is filed as functional, Muscle tissue.
For series [2], the species on record is Homo sapiens. In words: Toxicity in methicillin-resistant Staphylococcus aureus-infected human with complicated skin and skin structure infection assessed as nausea. Format: organism-based. To be noted: in vivo. A digest of the protocol: (§1)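 Safety population: randomized patients given at least one dose of IV study drug (500 mg every 12 h, 1-h infusion, 7–14 days) or vancomycin 1 g every 12 h, double-blind. Adverse events, including deaths, were recorded during treatment and follow-up. Laboratory values were compared between baseline and end of therapy.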

The species named for series [3] is Homo sapiens. As to the kind of experiment: Toxicity in methicillin-resistant Staphylococcus aureus-infected human with complicated skin and skin structure infection assessed as vomiting. Format: organism-based. To be noted: in vivo. The essentials:
as §1

The species named for series [4] is Homo sapiens. As to the kind of experiment: Toxicity in methicillin-resistant Staphylococcus aureus-infected human with complicated skin and skin structure infection assessed as dysgeusia. To be noted: in vivo. Format: organism-based. The essentials: as §1
Series [5] is filed under the species Homo sapiens. As to the kind of experiment: Toxicity in methicillin-resistant Staphylococcus aureus-infected human with complicated skin and skin structure infection assessed as diarrhea. To be noted: in vivo. Format: organism-based. The essentials: as §1
The species entered for series [6] is Homo sapiens. In words: Toxicity in methicillin-resistant Staphylococcus aureus-infected human with complicated skin and skin structure infection assessed as constipation. Format: organism-based. To be noted: in vivo. A digest of the protocol: as §1
The species named for series [7] is Homo sapiens. As to the kind of experiment: Toxicity in methicillin-resistant Staphylococcus aureus-infected human with complicated skin and skin structure infection assessed as headache. Format: organism-based. To be noted: in vivo. The essentials:
as §1

Series [8] is filed under the species Homo sapiens. In words: Toxicity in methicillin-resistant Staphylococcus aureus-infected human with complicated skin and skin structure infection assessed as dizziness. Format: organism-based. To be noted: in vivo. A digest of the protocol: as §1
The species entered for series [9] is Homo sapiens. In words: Toxicity in methicillin-resistant Staphylococcus aureus-infected human with complicated skin and skin structure infection assessed as rash. Format: organism-based. To be noted: in vivo. A digest of the protocol: as §1
The species entered for series [10] is Homo sapiens. In words: Toxicity in methicillin-resistant Staphylococcus aureus-infected human with complicated skin and skin structure infection assessed as pruritus. It is filed as organism-based. To be noted: in vivo. A digest of the protocol:
as §1

The species named for series [11] is Homo sapiens. As to the kind of experiment: Toxicity in methicillin-resistant Staphylococcus aureus-infected human assessed as death. It is filed as organism-based. To be noted: in vivo. The essentials: as §1
The subject of series [12] is Staphylococcus aureus. In words: Antibacterial activity against methicillin-resistant Staphylococcus aureus infected in human with complicated skin and skin structure infection assessed as cure rate at test-of-cure visit. Format: functional.
The subject of series [13] is Staphylococcus aureus. In words: Antibacterial activity against methicillin-susceptible Staphylococcus aureus. Format: functional. A digest of the protocol: (§2)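 Duplicate baseline isolates from the infection site were tested centrally for susceptibility on customized TREK broth panels by CLSI methods. Identification was by coagulase and API testing. Staphylococci were typed for mecA and PVL genes by multiplex analysis.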

Series [14] deals with Staphylococcus aureus. As to the kind of experiment: Antibacterial activity against methicillin-susceptible Staphylococcus aureus infected in human with complicated skin and skin structure infection assessed as cure rate at test-of-cure visit. Format: functional.
In series [15] the test system is Staphylococcus aureus. As to the kind of experiment: Antibacterial activity against methicillin-resistant Staphylococcus aureus. Format: functional. The essentials: as §2
The test system of series [16] is Staphylococcus aureus. As to the kind of experiment: Antibacterial activity against methicillin-resistant Staphylococcus aureus clinical isolate. Format: functional. The essentials: as §2
Series [17] relates to Staphylococcus aureus. As to the kind of experiment: Antibacterial activity against methicillin-resistant Staphylococcus aureus infected in human with complicated skin and skin structure infection assessed as cure rate at test-of-cure visit in presence of C-reactive protein. Format: functional.
Series [18] concerns Staphylococcus aureus. In words: Antibacterial activity against methicillin-resistant Staphylococcus aureus PVL positive isolate infected in human with complicated skin and skin structure infection assessed as cure rate at test-of-cure visit. It is filed as functional.

As a reminder, the MIC50 is an inhibitory concentration at the 50% level, which refers to growth in some studies and to a panel of isolates in others. Usually MIC90 stands for the lowest concentration that inhibits either 90% of growth or 90% of the strains tested, depending on the study. A higher MIC90 goes with weaker potency. As to `Nc1nc(/C(=N/O)C(=O)N[C@@H]2C(=O)N3C(C(=O)O)=C(/C=C4\CCN([C@@H]5CCNC5)C4=O)CS[C@H]23)ns1` [CEFTOBIPROLE], the Activity is 90.5% with Staphylococcus aureus [1]; 14% in the series filed under Homo sapiens [2]; 7% in the series filed under Homo sapiens [3]; 8% in the series listed under Homo sapiens [4]; 5% in the series filed under Homo sapiens [5]; 4% in the series filed under Homo sapiens [6]. Further, the Activity was 7% in the series listed under Homo sapiens [7]; 4% in the series listed under Homo sapiens [8]; 2% in the series listed under Homo sapiens [9]; 3% in the series listed under Homo sapiens [10]; “Non-toxic” in the series filed under Homo sapiens [11]; 91.8% in the series with Staphylococcus aureus [12]. Further, the results for the Activity in the series with Staphylococcus aureus [14], in the series with Staphylococcus aureus [17] and in the series with Staphylococcus aureus [18] were 96%, 86.9% and 93.1%, respectively. The MIC50 against Staphylococcus aureus [13] was 0.25 µg/mL (≈ 0.468 µM); in the series with Staphylococcus aureus [16], 0.5 µg/mL (≈ 0.935 µM). Also, the values for the MIC90 in the series on Staphylococcus aureus [13], against Staphylococcus aureus [15] and in the series on Staphylococcus aureus [16] were 0.5 µg/mL (≈ 0.935 µM), not above 2 µg/mL and 2 µg/mL (≈ 3.74 µM), respectively.
For the compound `CN[C@H](CC(C)C)C(=O)N[C@H]1C(=O)N[C@@H](CC(N)=O)C(=O)N[C@H]2C(=O)N[C@H]3C(=O)N[C@H](C(=O)N[C@H](C(=O)O)c4cc(O)cc(O)c4-c4cc3ccc4O)[C@H](O)c3ccc(c(Cl)c3)Oc3cc2cc(c3O[C@@H]2O[C@H](CO)[C@@H](O)[C@H](O)[C@H]2O[C@H]2C[C@](C)(N)[C@H](O)[C@H](C)O2)Oc2ccc(cc2Cl)[C@H]1O` [VANCOMYCIN], the Activity in the series on Staphylococcus aureus [1] is listed as 85.7%; in the series filed under Homo sapiens [2], 8%; in the series listed under Homo sapiens [3] it was 4%; in the series filed under Homo sapiens [4], 1%; in the series filed under Homo sapiens [5], 4%; in the series filed under Homo sapiens [6], 3%. For the same compound, the Activity in the series filed under Homo sapiens [7] was 6%; in the series listed under Homo sapiens [8], 2%; in the series filed under Homo sapiens [9] it was 3%; in the series filed under Homo sapiens [10], 6%; in the series with Staphylococcus aureus [12], 90%; in the series with Staphylococcus aureus [14] it was 96.4%. Also, the Activity amounted to 87.5% with Staphylococcus aureus [17] and 84.6% in the series on Staphylococcus aureus [18]. In addition, the MIC50 in the series with Staphylococcus aureus [13] and in the series with Staphylococcus aureus [16] was 0.5 µg/mL (≈ 0.345 µM) in each case. The MIC90 in the series on Staphylococcus aureus [13] and against Staphylococcus aureus [16] was 1 µg/mL (≈ 0.69 µM) throughout.
